In ChEMBL document CHEMBL4342471, “Discovery of Thieno[2,3-d]pyrimidine-Based Hydroxamic Acid Derivatives as Bromodomain-Containing Protein 4/Histone Deacetylase Dual Inhibitors Induce Autophagic Cell Death in Colorectal Carcinoma Cells” (J Med Chem, 2020):
Calls of active or inactive are those of the source. The calls are words filed in the database; no cut-off is given here.

How the values were obtained:
Homo sapiens [1] = organism: Homo sapiens; assay: Inhibition of BRD4/HDAC in human HCT116 cells assessed as inhibition of IL6-JAK-STAT3 signaling pathway by measuring decrease in JAK1 expression at 0.5 uM after 24 hrs by Western blot analysis; type: cell-based
Summary of the method: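 HCT-116 cells treated 24 h with 0.5 µM, 5.0 µM or 10 µM test agent depending on compound; OSMR, LIFR and downstream pathway proteins detected by western blot.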

Histone deacetylase 9 = Histone deacetylase 9 (Homo sapiens, UniProt Q9UKV0); assay: Inhibition of HDAC9 (unknown origin) using biotinylated histone H3 KAc peptide (1 to 21 residues) as substrate by HTRF assay
[2] = Tmax in Sprague-Dawley rat at 30 mg/kg, po measured up to 1440 mins by UPLC-QTOF/MS analysis; type: ADME, organism-based; conditions: in vivo
Mus musculus [3] = assay: In vivo inhibition of BRD4 in BALB/cAnNCrl mouse xenografted with human HCT116 cells assessed as decrease in c-Myc expression in tumor tissue at 15 to 30 mg/kg, po administered on day 1 to day 19 measured on day 19 by immunohistochemical analysis; type: functional, organism-based
Summary of the method: (§1)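 HCT-116 xenograft mice were dosed orally at 15 or 30 mg/kg, or 30 mg/kg for reference agents, for 19 days, with vehicle or saline controls. Tumor sections were stained for Ki-67, c-Myc, Ac-H3, BRD4, LC3-II, LIFR and p-STAT3 by immunohistochemistry, and TUNEL staining was used as the apoptosis marker.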

Mus musculus [4] = assay: Downregulation of Ki67 expression in tumor tissue of BALB/cAnNCrl mouse xenografted with human HCT116 cells at 15 to 30 mg/kg, po administered on day 1 to day 19 measured on day 19 by Ki67-staining based immunohistochemical analysis; type: functional, organism-based; summary of the method: as §1
Histone deacetylase 4 = Histone deacetylase 4 (Homo sapiens, UniProt P56524); assay: Inhibition of HDAC4 (unknown origin) using biotinylated histone H3 KAc peptide (1 to 21 residues) as substrate by HTRF assay
[5] = molecular target: T1, Bromodomain-containing protein 4 (Homo sapiens, UniProt O60885); assay: Inhibition of human recombinant His-tagged BRD4 BD1 domain using H-SGRGK(Ac)GGK(Ac)GLGK-(Ac)GGAK(Ac)RHRK(Biotin)-OH as substrate preincubated with enzyme for 30 mins followed by substrate addition measured after 30 mins by AlphaScreen assay
[6] = Half life in Sprague-Dawley rat at 30 mg/kg, iv administered as bolus dose measured up to 1440 mins by UPLC-QTOF/MS analysis; type: ADME, organism-based; conditions: in vivo
HCT-116 [7] = assay: Inhibition of colony formation in human HCT116 cells at 0.2 to 0.5 uM incubated for 24 hrs; type: functional, cell-based
Summary of the method: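 HCT-116 colony formation assessed after treatment at 0.2 or 0.5 µM.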

[8] = molecular target: T1, Bromodomain-containing protein 4; assay: Inhibition of BRD4 in human HCT116 cells transfected with GFP-LC3 assessed as induction of autophagy by measuring increase in LC3 puncta at 0.5 uM measured after 24 hrs by confocal fluorescence microscopy; type: cell-based
Summary of the method: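 HCT-116 cells transfected with GFP-LC3 plasmid, then incubated 24 h with 0.5 µM test agent; LC3 puncta (autophagosomes) imaged by confocal fluorescence microscopy.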

Homo sapiens [9] = organism: Homo sapiens; assay: Inhibition of BRD4/HDAC in human HCT116 cells assessed as increase in IL6 mRNA level at 0.5 uM after 24 hrs by RT-PCR analysis; type: cell-based
Summary of the method: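 HCT-116 cells incubated 24 h with test agent (0.5 µM, 2.0 µM or 10 µM depending on compound); IL6, OSM, LIF and CTF1 mRNA levels then quantified.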

[10] = molecular target: T1, Bromodomain-containing protein 4; assay: Inhibition of BRD4 in human HCT116 cells assessed as reduction in C-myc level at 0.2 to 0.5 uM measured after 24 hrs by Western blot analysis; type: cell-based
HCT-116 [11] = assay: Induction of apoptosis in human HCT116 cells assessed as viable cells at 0.2 uM by Annexin-V FITC/propidium iodide staining-based flow cytometry (reference value: 93.4 %); type: functional; conditions: read-out: Activity
[12] = molecular target: T1, Bromodomain-containing protein 4; assay: Inhibition of BRD4 in human HCT116 cells assessed as induction of autophagic flux by measuring accumulation of p62 at 0.5 uM after 24 hrs in presence of auto-phagolysosome inhibitor, bafilomycin-A1 by Western blot analysis; type: cell-based
Summary of the method: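 HCT-116 cells received 0.5 μM compound with or without bafilomycin-A1 for 24 hours. LC3 and p62 protein were then analysed by western blot.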

HCT-116 [13] = assay: Induction of apoptosis in human HCT116 cells assessed as late apoptotic cells at 0.5 uM by Annexin-V FITC/propidium iodide staining-based flow cytometry (reference value: 3.51 %); type: functional
[14] = molecular target: T1, Bromodomain-containing protein 4; assay: Inhibition of BRD4 in human HCT116 cells assessed as induction of autophagy by measuring upregulation of beclin1 expression at 0.2 to 0.5 uM measured after 24 hrs by Western blot analysis; type: cell-based
[15] = molecular target: Bromodomain-containing protein 3 (Homo sapiens, UniProt Q15059); assay: Inhibition of human recombinant His-tagged BRD3 BD2 domain expressed in Escherichia coli BL21(DE3)-R3-pRARE2 cells by AlphaScreen assay
Homo sapiens [16] = organism: Homo sapiens; assay: Inhibition of BRD4/HDAC in human HCT116 cells assessed as increase in caspase 9 cleavage at 0.2 to 0.5 uM measured after 24 hrs by Western blot analysis; type: cell-based
[17] = molecular target: T1, Bromodomain-containing protein 4; assay: Inhibition of BRD4 in human HCT116 cells transfected with ATG5 siRNA assessed as activation of AMPK-alpha at 0.5 uM by Western blot analysis; type: cell-based
Summary of the method: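 HCT-116 cells first transfected with ATG5 siRNA or scramble siRNA; after silencing, exposed to 0.5 µM test agent or normal saline, then ATG5, AMPKα, p-AMPKα, p62 and LC3 protein assessed by western blot.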

Bromodomain-containing protein 3, sequence (Q15059 whole entry, the tested form may be a part): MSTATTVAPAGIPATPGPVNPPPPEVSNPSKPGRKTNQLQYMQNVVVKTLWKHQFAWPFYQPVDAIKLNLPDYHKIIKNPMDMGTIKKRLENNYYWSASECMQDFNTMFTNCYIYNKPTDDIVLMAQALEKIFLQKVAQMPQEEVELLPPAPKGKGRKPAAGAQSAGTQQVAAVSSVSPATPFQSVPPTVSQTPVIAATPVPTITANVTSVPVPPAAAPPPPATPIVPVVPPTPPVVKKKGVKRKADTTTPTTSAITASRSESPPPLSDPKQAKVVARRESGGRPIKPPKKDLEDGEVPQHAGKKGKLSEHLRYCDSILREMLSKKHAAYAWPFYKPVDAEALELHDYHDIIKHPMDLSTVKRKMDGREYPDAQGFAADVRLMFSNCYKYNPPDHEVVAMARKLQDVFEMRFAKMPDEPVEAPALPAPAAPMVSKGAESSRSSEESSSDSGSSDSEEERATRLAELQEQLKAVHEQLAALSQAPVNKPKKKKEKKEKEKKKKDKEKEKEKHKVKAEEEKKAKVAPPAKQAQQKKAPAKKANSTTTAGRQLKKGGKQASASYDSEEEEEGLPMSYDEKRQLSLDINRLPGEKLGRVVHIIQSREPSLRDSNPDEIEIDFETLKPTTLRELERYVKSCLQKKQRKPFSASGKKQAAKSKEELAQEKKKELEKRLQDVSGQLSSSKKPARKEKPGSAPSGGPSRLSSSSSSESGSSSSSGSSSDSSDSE
Histone deacetylase 9, sequence (Q9UKV0 whole entry, the tested form may be a part): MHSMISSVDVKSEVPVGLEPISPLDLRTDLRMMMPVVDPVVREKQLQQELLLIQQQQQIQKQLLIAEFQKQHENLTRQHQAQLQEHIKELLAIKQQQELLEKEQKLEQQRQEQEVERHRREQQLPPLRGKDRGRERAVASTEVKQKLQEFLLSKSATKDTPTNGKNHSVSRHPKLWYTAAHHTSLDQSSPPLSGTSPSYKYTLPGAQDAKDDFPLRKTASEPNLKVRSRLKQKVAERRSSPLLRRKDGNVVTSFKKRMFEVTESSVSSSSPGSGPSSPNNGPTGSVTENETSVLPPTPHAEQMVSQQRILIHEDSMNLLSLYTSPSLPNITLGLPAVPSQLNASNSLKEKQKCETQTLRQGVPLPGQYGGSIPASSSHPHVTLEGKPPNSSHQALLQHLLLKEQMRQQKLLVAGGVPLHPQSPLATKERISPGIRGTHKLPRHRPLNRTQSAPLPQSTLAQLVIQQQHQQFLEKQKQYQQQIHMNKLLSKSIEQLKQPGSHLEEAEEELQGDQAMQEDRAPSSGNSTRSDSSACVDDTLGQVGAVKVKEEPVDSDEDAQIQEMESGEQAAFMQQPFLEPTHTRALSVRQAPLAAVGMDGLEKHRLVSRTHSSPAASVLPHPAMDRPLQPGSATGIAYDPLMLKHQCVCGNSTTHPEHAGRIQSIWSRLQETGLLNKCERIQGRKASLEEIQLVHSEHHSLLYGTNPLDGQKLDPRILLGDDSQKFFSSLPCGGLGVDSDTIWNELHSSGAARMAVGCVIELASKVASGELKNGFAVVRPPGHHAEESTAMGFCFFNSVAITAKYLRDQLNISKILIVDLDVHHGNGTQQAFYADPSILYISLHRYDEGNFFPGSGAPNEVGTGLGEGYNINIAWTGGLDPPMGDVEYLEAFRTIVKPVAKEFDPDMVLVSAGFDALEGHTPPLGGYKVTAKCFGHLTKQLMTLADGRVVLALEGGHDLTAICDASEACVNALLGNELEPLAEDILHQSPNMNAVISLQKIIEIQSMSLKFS
Histone deacetylase 4, sequence (P56524 whole entry, the tested form may be a part): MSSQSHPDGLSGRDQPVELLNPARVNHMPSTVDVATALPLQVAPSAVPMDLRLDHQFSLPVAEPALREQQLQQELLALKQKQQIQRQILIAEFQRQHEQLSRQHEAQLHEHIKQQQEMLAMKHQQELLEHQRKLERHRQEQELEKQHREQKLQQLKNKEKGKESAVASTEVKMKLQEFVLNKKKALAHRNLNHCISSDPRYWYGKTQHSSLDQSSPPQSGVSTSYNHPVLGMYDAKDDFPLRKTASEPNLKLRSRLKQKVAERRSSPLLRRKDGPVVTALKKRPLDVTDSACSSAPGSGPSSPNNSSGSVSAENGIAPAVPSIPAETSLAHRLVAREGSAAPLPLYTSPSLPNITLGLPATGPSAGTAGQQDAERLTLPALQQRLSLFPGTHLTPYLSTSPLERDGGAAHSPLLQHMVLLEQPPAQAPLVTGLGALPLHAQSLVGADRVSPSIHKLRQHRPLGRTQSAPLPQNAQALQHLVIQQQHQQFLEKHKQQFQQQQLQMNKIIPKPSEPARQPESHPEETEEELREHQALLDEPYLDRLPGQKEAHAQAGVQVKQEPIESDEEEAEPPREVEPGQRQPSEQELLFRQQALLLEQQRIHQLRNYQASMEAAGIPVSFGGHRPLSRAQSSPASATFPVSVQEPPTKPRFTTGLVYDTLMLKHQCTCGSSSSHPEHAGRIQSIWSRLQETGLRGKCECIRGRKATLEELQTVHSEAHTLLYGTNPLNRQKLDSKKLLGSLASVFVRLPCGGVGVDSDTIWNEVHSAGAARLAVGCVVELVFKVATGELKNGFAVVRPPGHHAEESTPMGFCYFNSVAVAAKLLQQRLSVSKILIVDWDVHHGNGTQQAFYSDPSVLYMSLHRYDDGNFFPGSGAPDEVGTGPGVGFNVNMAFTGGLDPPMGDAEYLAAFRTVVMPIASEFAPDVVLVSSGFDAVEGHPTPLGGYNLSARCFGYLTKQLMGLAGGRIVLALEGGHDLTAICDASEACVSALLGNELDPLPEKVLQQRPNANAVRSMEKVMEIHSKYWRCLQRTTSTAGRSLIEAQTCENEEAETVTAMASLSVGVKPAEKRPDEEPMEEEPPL

Q: With `Cc1cc(-c2nc3sc4c(c3c(=O)[nH]2)CCN(C)C4)cc(C)c1OCCCCCC(=O)NO` as the molecule, how does the inhibition (Homo sapiens [1]) read?
A: The inhibition was “Active”.

Q: And the IC50 (Histone deacetylase 9)?
A: Its IC50 is greater than 10 µM.

Q: And the Tmax [2]?
A: Its Tmax is 1.53 h.

Q: What about the inhibition (Mus musculus [3]) of the same molecule?
A: The inhibition was “Active”.

Q: What about the inhibition (Mus musculus [4]) of the same molecule?
A: Its inhibition is “Active”.

Q: What about the IC50 (Histone deacetylase 4) of the same molecule?
A: The IC50 was greater than 10 µM.

Q: What about the IC50 [5] of the same molecule?
A: The IC50 was 1.1 µM.

Q: And the half-life [6]?
A: Its half-life is 2.48 h.

Q: And the inhibition (HCT-116 [7])?
A: The inhibition was “Active”.

Q: What about the inhibition [8] of the same molecule?
A: Its inhibition is “Active”.

Q: What about the inhibition (Homo sapiens [9]) of the same molecule?
A: The inhibition was “Active”.

Q: And the inhibition [10]?
A: Its inhibition is “Active”.

Q: And the viability at 0.2 µM (HCT-116 [11])?
A: Its viability at 0.2 µM is 61.7%.

Q: And the inhibition [12]?
A: The inhibition was “inactive”.

Q: And the Activity (HCT-116 [13])?
A: The Activity was 35.8%.

Q: What about the inhibition [14] of the same molecule?
A: The inhibition was “Active”.

Q: And the IC50 [15]?
A: The IC50 was greater than 20 µM.

Q: And the inhibition (Homo sapiens [16])?
A: Its inhibition is “Active”.

Q: What about the inhibition [17] of the same molecule?
A: The inhibition was “Active”.
